Reference: ChEMBL document CHEMBL1126205, “Novel spirosuccinimides with incorporated isoindolone and benzisothiazole 1,1-dioxide moieties as aldose reductase inhibitors and antihyperglycemic agents” (1992)
Each block holds one molecule with its values, some of them ahead of it. Calls of active or inactive are those of the source. The rule behind the calls is not given here.

Columns and labels:
Rattus norvegicus [1] = assay: In vivo galactitol inhibitory activity measured by its ability to inhibit galactitol accumulation in lens at 6 mg/Kg/day; NS=Not significant (% Inhibition); assay type: functional, organism-based; details: Lens of camera-type eye
Procedure, shortened: (§1)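 Rats (n = 6) fed 20% galactose for 4 days, with compound given in the diet at the stated mg/kg per day. Galactitol accumulation in lens, sciatic nerve or diaphragm is scored as percent inhibition versus the non-treated group, as means of 3–8 drug-treated tissue samples. Dunnett's multiple comparison test applies; NS means p > 0.05.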

[2] = molecular target: Aldo-keto reductase family 1 member B1 (Bos taurus) (UniProt P16116); assay: In vitro aldose reductase inhibitory activity measured by NADPH-dependent inhibition of glyceraldehyde reduction in a partially purified bovine lens preparation at 10E-6 M
Procedure, shortened: (§2)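 Aldose reductase partially purified from bovine lens. Inhibition of NADPH-dependent glyceraldehyde reduction is measured at the single stated concentration and reported as percent inhibition, the mean of two determinations.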

[3] = molecular target: Aldo-keto reductase family 1 member B1 (Bos taurus) (UniProt P16116); assay: In vitro aldose reductase inhibitory activity measured by NADPH-dependent inhibition of glyceraldehyde reduction in a partially purified bovine lens preparation at 10E-7 M; procedure, shortened: as §2
Rattus norvegicus [4] = assay: In vivo galactitol activity by measuring its ability to inhibit galactitol accumulation in sciatic nerve at 6 mg/Kg/day; NS=Not significant (% Inhibition); assay type: functional, organism-based; procedure, shortened: as §1
Mus musculus [5] = assay: Antihyperglycemic activity measured as percent decrease in mice plasma glucose at 87 mg/Kg/day; assay type: functional
Procedure, shortened: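 Male db/db (C57BL/KsJ) mice, 4–6 per group, dosed at the stated mg/kg per day. Plasma glucose is expressed as percent decrease versus the vehicle-treated group. Values are mean ± SE.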

Rattus norvegicus [6] = assay: In vivo galactitol inhibitory activity measured by its ability to inhibit galactitol accumulation in lens at 3 mg/Kg/day; NS=Not significant (% Inhibition); assay type: functional, organism-based; details: Lens of camera-type eye; procedure, shortened: as §1
Rattus norvegicus [7] = assay: In vivo galactitol inhibitory activity measured by its ability to inhibit galactitol accumulation in diaphragm at 10 mg/Kg/day; assay type: functional; procedure, shortened: as §1
Rattus norvegicus [8] = assay: In vivo galactitol inhibitory activity measured by its ability to inhibit galactitol accumulation in sciatic nerve at 3 mg/Kg/day; assay type: functional
Procedure, shortened: (§3)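 Rats (n = 6) fed 20% galactose for 4 days, with compound given in the diet at the stated daily dose. Galactitol accumulation was measured in lens, sciatic nerve and diaphragm, and % inhibition was taken versus the nontreated group. Means are from three to eight drug-treated tissue samples. Dunnett's multiple comparison test was applied, with p > 0.05 reported as not significant.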

Rattus norvegicus [9] = assay: In vivo galactitol inhibitory activity measured by its ability to inhibit galactitol accumulation in lens at 10 mg/Kg/day; assay type: functional; details: Lens of camera-type eye; procedure, shortened: as §1
Rattus norvegicus [10] = assay: In vivo galactitol inhibitory activity measured by its ability to inhibit galactitol accumulation in diaphragm at 6 mg/Kg/day; assay type: functional; procedure, shortened: as §1
Rattus norvegicus [11] = assay: In vivo galactitol inhibitory activity measured by its ability to inhibit galactitol accumulation in sciatic nerve at 10 mg/Kg/day; NS=Not significant (% Inhibition); assay type: functional, organism-based; procedure, shortened: as §3
Mus musculus [12] = assay: Antihyperglycemic activity measured as percent decrease in mice plasma glucose at 100 mg/Kg/day; assay type: functional
Procedure, shortened: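 Male db/db (C57BL/KsJ) mice, 4–6 per group, dosed at 100 mg/kg per day. Plasma glucose of the drug-treated group is expressed as percent decrease relative to a vehicle-treated control group. Values are mean ± SE, with p < 0.05 marked.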

Rattus norvegicus [13] = assay: In vivo galactitol inhibitory activity measured by its ability to inhibit galactitol accumulation in diaphragm at 3 mg/Kg/day; assay type: functional; procedure, shortened: as §1
Rattus norvegicus [14] = assay: In vivo galactitol inhibitory activity measured by its ability to inhibit galactitol accumulation in lens at 6 mg/Kg/day; assay type: functional, Lens of camera-type eye; details: Rattus norvegicus, Lens of camera-type eye; procedure, shortened: as §1
Rattus norvegicus [15] = assay: In vivo galactitol inhibitory activity measured by its ability to inhibit galactitol accumulation in sciatic nerve at 6 mg/Kg/day; NS=Not significant (% Inhibition); assay type: functional, organism-based; procedure, shortened: as §3
Mus musculus [16] = assay: Antihyperglycemic activity was determined by measuring percent decrease in plasma glucose at 5 mg/kg/day; assay type: functional
Mus musculus [17] = assay: Antihyperglycemic activity was determined by measuring percent decrease in plasma glucose at 1 mg/kg/day; assay type: functional
Rattus norvegicus [18] = assay: In vivo galactitol inhibitory activity measured by its ability to inhibit galactitol accumulation in lens at 66 mg/Kg/day; assay type: functional; details: Lens of camera-type eye; procedure, shortened: as §3
Rattus norvegicus [19] = assay: In vivo galactitol inhibitory activity measured by its ability to inhibit galactitol accumulation in sciatic nerve at 66 mg/Kg/day; assay type: functional; procedure, shortened: as §3
Rattus norvegicus [20] = assay: In vivo galactitol inhibitory activity measured by its ability to inhibit galactitol accumulation in diaphragm at 66 mg/kg/day; assay type: functional; procedure, shortened: as §1
Rattus norvegicus [21] = assay: In vivo galactitol inhibitory activity measured by its ability to inhibit galactitol accumulation in sciatic nerve at 109 mg/Kg/day; NS=Not significant (% Inhibition); assay type: functional, organism-based; procedure, shortened: as §3
Rattus norvegicus [22] = assay: In vivo galactitol inhibitory activity measured by its ability to inhibit galactitol accumulation in diaphragm at 109 mg/Kg/day; assay type: functional; procedure, shortened: as §1
Rattus norvegicus [23] = assay: In vivo galactitol inhibitory activity measured by its ability to inhibit galactitol accumulation in lens at 109 mg/Kg/day; NS=Not significant (% Inhibition); assay type: functional, organism-based; details: Lens of camera-type eye; procedure, shortened: as §1
Rattus norvegicus [24] = assay: In vivo galactitol inhibitory activity measured by its ability to inhibit galactitol accumulation in diaphragm at 97 mg/kg/day; assay type: functional; procedure, shortened: as §1
Rattus norvegicus [25] = assay: In vivo galactitol inhibitory activity measured by its ability to inhibit galactitol accumulation in lens at 97 mg/Kg/day; NS=Not significant (% Inhibition); assay type: functional, organism-based; details: Lens of camera-type eye; procedure, shortened: as §3
Rattus norvegicus [26] = assay: In vivo galactitol inhibitory activity measured by its ability to inhibit galactitol accumulation in sciatic nerve at 97 mg/kg/day; assay type: functional; procedure, shortened: as §3
Rattus norvegicus [27] = assay: In vivo galactitol inhibitory activity measured by its ability to inhibit galactitol accumulation in diaphragm at 4 mg/Kg/day; assay type: functional; procedure, shortened: as §1
Rattus norvegicus [28] = assay: In vivo galactitol inhibitory activity measured by its ability to inhibit galactitol accumulation in sciatic nerve at 4 mg/Kg/day; assay type: functional; procedure, shortened: as §3
Rattus norvegicus [29] = assay: In vivo galactitol inhibitory activity measured by its ability to inhibit galactitol accumulation in lens at 4 mg/Kg/day; assay type: functional; details: Lens of camera-type eye; procedure, shortened: as §1

Compound: CC(C)N1C2(CC(=O)NC2=O)c2ccccc2S1(=O)=O (stereo not given)
Decrease (Mus musculus [5]): 27%

Compound: Cc1oc(-c2ccccc2)nc1CCOc1ccc(CC2SC(=O)NC2=O)cc1 (stereo not given)
Decrease (Mus musculus [16]): 52%
Decrease (Mus musculus [17]): 40%

Compound: O=C1NC(=O)[C@@]2(CCOc3ccc(F)cc32)N1 [SORBINIL]
inhibition in vivo at 4 mg/kg/day (Rattus norvegicus [27]): 69%
inhibition in vivo at 4 mg/kg/day (Rattus norvegicus [28]): 55%
inhibition in vivo at 4 mg/kg/day (Rattus norvegicus [29]): 20%

Now from value to molecule, other results behind:

inhibition [2]: 33%
inhibition [3]: 0%
Compound: CN1C(=O)c2ccc(Cl)cc2C12CC(=O)NC2=O (single isomer, unassigned; (-))
inhibition (Rattus norvegicus [1]): inactive
inhibition (Rattus norvegicus [4]): inactive

inhibition [2]: 61%
inhibition [3]: 26%
Compound: Cc1ccc2c(c1)C(=O)N(C)C21CC(=O)NC1=O (stereo not given)
inhibition (Rattus norvegicus [6]): inactive
inhibition in vivo at 10 mg/kg/day (Rattus norvegicus [7]): 47%
inhibition in vivo at 3 mg/kg/day (Rattus norvegicus [8]): 20%
inhibition in vivo at 10 mg/kg/day (Rattus norvegicus [9]): 12%
inhibition in vivo at 6 mg/kg/day (Rattus norvegicus [10]): 39%
inhibition (Rattus norvegicus [11]): inactive
Decrease (Mus musculus [12]): <15%
inhibition in vivo at 3 mg/kg/day (Rattus norvegicus [13]): 27%
inhibition in vivo at 6 mg/kg/day (Rattus norvegicus [14]): 13%
inhibition (Rattus norvegicus [15]): inactive

inhibition [2]: 45%
inhibition [3]: 11%
Compound: CN1C(=O)c2ccccc2C12CC(=O)NC2=O (stereo not given)
inhibition in vivo at 66 mg/kg/day (Rattus norvegicus [18]): 32%
inhibition in vivo at 66 mg/kg/day (Rattus norvegicus [19]): 63%
inhibition in vivo at 66 mg/kg/day (Rattus norvegicus [20]): 58%
Decrease (Mus musculus [12]): <15%

inhibition [2]: 45%
inhibition [3]: 18%
Compound: O=C1CC2(C(=O)N1)c1ccccc1C(=O)N2Cc1ccc(Cl)c(Cl)c1 (stereo not given)
inhibition (Rattus norvegicus [21]): inactive
inhibition in vivo at 109 mg/kg/day (Rattus norvegicus [22]): 33%
Decrease (Mus musculus [12]): 21%
inhibition (Rattus norvegicus [23]): inactive

inhibition [2]: 70%
inhibition [3]: 13%
Compound: O=C1CC2(C(=O)N1)c1cc(Cl)ccc1C(=O)N2Cc1ccc(Br)cc1F (stereo not given)
inhibition in vivo at 97 mg/kg/day (Rattus norvegicus [24]): 30%
Decrease (Mus musculus [12]): <15%
inhibition (Rattus norvegicus [25]): inactive
inhibition in vivo at 97 mg/kg/day (Rattus norvegicus [26]): 24%
